Source: ChEMBL document CHEMBL4689842, “EUbOPEN Chemogenomics Library wave 1” (2021)
Values joined by “and” are separate entries in the source; they are usually repeats but may differ in a detail not shown here. Identical values can stand only once.

Tested on: U2OS
Assay: Multiplex assay against U2OS
Format: toxicity, cell-based
Conditions: human
Outline: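 Live cells were stained at seeding with Hoechst33342, BioTracker Green Microtubule Cytoskeleton Dye, MitoTracker Red and Annexin V Alexa Fluor 680, then imaged on a CQ1 microscope at 37°C and 5% CO2 after compound addition. CellPathfinder machine-learning gating split cells into Hoechst high-intensity objects or normal cells. Normal cells were split into healthy, pyknosed or fragmented nuclei, and pyknosed cells into mitotic or apoptotic. Tubulin, mitochondrial-mass and membrane-permeability phenotypes are per cents of healthy-nucleus cells.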

[1] = 12 h, 1 µM, compound concentration 1 uM, replicate 1
[2] = 12 h, 1 µM, compound concentration 1 uM, replicate 2
[3] = 12 h, 10 µM, compound concentration 10 uM, replicate 1
[4] = 12 h, 10 µM, compound concentration 10 uM, replicate 2
[5] = 24 h, 1 µM, compound concentration 1 uM, replicate 1
[6] = 24 h, 1 µM, compound concentration 1 uM, replicate 2
[7] = 24 h, 10 µM, compound concentration 10 uM, replicate 1
[8] = 24 h, 10 µM, compound concentration 10 uM, replicate 2

## CCOc1ccn(-c2ccc(F)cc2)c(=O)c1C(=O)Nc1ccc(Oc2ccnc(N)c2Cl)c(F)c1 [BMS-777607]
[1]
  Population Apoptotic (%): 41%
  Population Healthy Nuclei (%): 88%
  Population Hoechst High Intensity Objects (%): 4%
  Population Membrane Permeable-Phenotype (%): 35%
  Population Mitochondria Different-Phenotype (%): 11%
  Population Mitotic Cells (%): 58%
  Population Normal (%): 95%
  Population Pyknosed Nuclei (%): 6%
  Total Cell Count: 190
[2]
  Population Apoptotic (%): 28%
  Population Fragmented Nuclei (%): 4%
  Population Healthy Nuclei (%): 86%
  Population Hoechst High Intensity Objects (%): 13%
  Population Membrane Permeable-Phenotype (%): 40%
  Population Mitochondria Different-Phenotype (%): 31%
  Population Mitotic Cells (%): 71%
  Population Normal (%): 86%
  Population Pyknosed Nuclei (%): 8%
  Population Tubulin-Different-Phenotype (%): 18%
  Total Cell Count: 94
[3]
  Population Apoptotic (%): 66%
  Population Fragmented Nuclei (%): 2%
  Population Healthy Nuclei (%): 91%
  Population Hoechst High Intensity Objects (%): 1%
  Population Membrane Permeable-Phenotype (%): 5%
  Population Mitochondria Different-Phenotype (%): 33%
  Population Mitotic Cells (%): 33%
  Population Normal (%): 98%
  Population Pyknosed Nuclei (%): 6%
  Population Tubulin-Different-Phenotype (%): 29%
  Total Cell Count: 193
[4]
  Population Apoptotic (%): 0%
  Population Fragmented Nuclei (%): 6%
  Population Healthy Nuclei (%): 89%
  Population Hoechst High Intensity Objects (%): 16%
  Population Mitochondria Different-Phenotype (%): 30%
  Population Mitotic Cells (%): 100%
  Population Normal (%): 83%
  Population Pyknosed Nuclei (%): 4%
  Population Tubulin-Different-Phenotype (%): 37%
  Total Cell Count: 118
[5]
  Population Apoptotic (%): 57%
  Population Fragmented Nuclei (%): 7%
  Population Healthy Nuclei (%): 85%
  Population Hoechst High Intensity Objects (%): 3%
  Population Membrane Permeable-Phenotype (%): 37%
  Population Mitochondria Different-Phenotype (%): 23%
  Population Mitotic Cells (%): 42%
  Population Normal (%): 96%
  Population Pyknosed Nuclei (%): 7%
  Population Tubulin-Different-Phenotype (%): 16%
  Total Cell Count: 196
[6]
  Population Apoptotic (%): 36%
  Population Fragmented Nuclei (%): 6%
  Population Healthy Nuclei (%): 81%
  Population Hoechst High Intensity Objects (%): 10%
  Population Membrane Permeable-Phenotype (%): 28%
  Population Mitochondria Different-Phenotype (%): 35%
  Population Mitotic Cells (%): 63%
  Population Normal (%): 89%
  Population Pyknosed Nuclei (%): 12%
  Population Tubulin-Different-Phenotype (%): 20%
  Total Cell Count: 101
[7]
  Population Apoptotic (%): 26%
  Population Fragmented Nuclei (%): 3%
  Population Healthy Nuclei (%): 91%
  Population Hoechst High Intensity Objects (%): 1%
  Population Membrane Permeable-Phenotype (%): 5%
  Population Mitochondria Different-Phenotype (%): 27%
  Population Mitotic Cells (%): 73%
  Population Normal (%): 98%
  Population Pyknosed Nuclei (%): 5%
  Population Tubulin-Different-Phenotype (%): 30%
  Total Cell Count: 263
[8]
  Population Apoptotic (%): 12%
  Population Fragmented Nuclei (%): 2%
  Population Healthy Nuclei (%): 90%
  Population Hoechst High Intensity Objects (%): 8%
  Population Membrane Permeable-Phenotype (%): 8%
  Population Mitochondria Different-Phenotype (%): 34%
  Population Mitotic Cells (%): 87%
  Population Normal (%): 91%
  Population Pyknosed Nuclei (%): 6%
  Population Tubulin-Different-Phenotype (%): 36%
  Total Cell Count: 133

## CC[C@@]1(O)C(=O)OCc2c1cc1n(c2=O)Cc2cc3ccccc3nc2-1 [CAMPTOTHECIN]
[1]
  Population Healthy Nuclei (%): 34% and 42% and 78%
  Population Membrane Permeable-Phenotype (%): 11% and 13% and 14%
  Population Mitochondria Different-Phenotype (%): 25% and 31% and 35%
  Population Normal (%): 48% and 90%
  Population Pyknosed Nuclei (%): 13% and 7%
  Population Tubulin-Different-Phenotype (%): 20% and 33%
[2]
  Population Apoptotic (%): 22% and 36% and 16%
  Population Fragmented Nuclei (%): 62% and 59% and 26%
  Population Healthy Nuclei (%): 25% and 24% and 65%
  Population Hoechst High Intensity Objects (%): 62% and 50% and 28%
  Population Membrane Permeable-Phenotype (%): 10% and 9%
  Population Mitochondria Different-Phenotype (%): 45% and 38% and 22%
  Population Mitotic Cells (%): 77% and 64% and 83%
  Population Normal (%): 37% and 49% and 71%
  Population Pyknosed Nuclei (%): 12% and 15%
[3]
  Population Apoptotic (%): 47%
  Population Fragmented Nuclei (%): 13%
  Population Healthy Nuclei (%): 74%
  Population Hoechst High Intensity Objects (%): 6%
  Population Membrane Permeable-Phenotype (%): 16%
  Population Mitochondria Different-Phenotype (%): 24%
  Population Mitotic Cells (%): 52%
  Population Normal (%): 93%
  Population Pyknosed Nuclei (%): 11%
  Population Tubulin-Different-Phenotype (%): 31%
  Total Cell Count: 161
[4]
  Population Apoptotic (%): 18%
  Population Fragmented Nuclei (%): 20%
  Population Healthy Nuclei (%): 68%
  Population Hoechst High Intensity Objects (%): 19%
  Population Membrane Permeable-Phenotype (%): 13%
  Population Mitochondria Different-Phenotype (%): 32%
  Population Mitotic Cells (%): 81%
  Population Normal (%): 80%
  Population Pyknosed Nuclei (%): 10%
  Population Tubulin-Different-Phenotype (%): 38%
  Total Cell Count: 131
[5]
  Population Apoptotic (%): 63% and 75% and 77%
  Population Healthy Nuclei (%): 26% and 28% and 72%
  Population Membrane Permeable-Phenotype (%): 36% and 32% and 15%
  Population Mitochondria Different-Phenotype (%): 58% and 57% and 35%
  Population Mitotic Cells (%): 36% and 24% and 22%
  Population Normal (%): 43% and 46% and 91%
  Population Pyknosed Nuclei (%): 15% and 18%
  Population Tubulin-Different-Phenotype (%): 38% and 42% and 40%
[6]
  Population Apoptotic (%): 54% and 62% and 80%
  Population Fragmented Nuclei (%): 63% and 22%
  Population Hoechst High Intensity Objects (%): 59% and 27%
  Population Mitochondria Different-Phenotype (%): 54% and 50% and 33%
  Population Mitotic Cells (%): 45% and 37% and 20%
  Population Normal (%): 40% and 72%
  Population Pyknosed Nuclei (%): 21% and 11%
[7]
  Population Apoptotic (%): 80%
  Population Fragmented Nuclei (%): 21%
  Population Healthy Nuclei (%): 65%
  Population Hoechst High Intensity Objects (%): 5%
  Population Membrane Permeable-Phenotype (%): 14%
  Population Mitochondria Different-Phenotype (%): 41%
  Population Mitotic Cells (%): 20%
  Population Normal (%): 94%
  Population Pyknosed Nuclei (%): 13%
  Population Tubulin-Different-Phenotype (%): 37%
  Total Cell Count: 157
[8]
  Population Apoptotic (%): 90%
  Population Fragmented Nuclei (%): 25%
  Population Healthy Nuclei (%): 64%
  Population Hoechst High Intensity Objects (%): 10%
  Population Membrane Permeable-Phenotype (%): 17%
  Population Mitochondria Different-Phenotype (%): 35%
  Population Mitotic Cells (%): 9%
  Population Normal (%): 89%
  Population Pyknosed Nuclei (%): 11%
  Population Tubulin-Different-Phenotype (%): 42%
  Total Cell Count: 112
